Assays:
Conditions in all cases: stereoisomer not certain
[1] = target: T1, OR10H3 (Homo sapiens) (UniProt O60404)
T1 sequence (whole entry): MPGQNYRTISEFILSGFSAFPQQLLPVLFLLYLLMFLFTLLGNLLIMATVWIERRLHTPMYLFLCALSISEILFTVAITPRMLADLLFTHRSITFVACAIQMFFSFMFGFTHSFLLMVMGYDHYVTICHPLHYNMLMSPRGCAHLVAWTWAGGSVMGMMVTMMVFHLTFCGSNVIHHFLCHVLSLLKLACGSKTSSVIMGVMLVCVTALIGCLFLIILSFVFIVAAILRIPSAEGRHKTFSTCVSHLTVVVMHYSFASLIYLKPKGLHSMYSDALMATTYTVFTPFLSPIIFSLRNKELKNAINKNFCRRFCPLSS
Method in brief: (§1)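 Each receptor–molecule pair is labelled responsive or non-responsive (inactive) according to whether the original authors judged the measured signal statistically different from baseline. The data were taken from the main text and supplementary material of published papers and checked for typos and inconsistencies. Assay methods differed by source, with transient luciferase assays in mammalian cell lines being common.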

[2] = target: T2, OR10H4 (Homo sapiens) (UniProt Q8NGA5)
T2 sequence (whole entry): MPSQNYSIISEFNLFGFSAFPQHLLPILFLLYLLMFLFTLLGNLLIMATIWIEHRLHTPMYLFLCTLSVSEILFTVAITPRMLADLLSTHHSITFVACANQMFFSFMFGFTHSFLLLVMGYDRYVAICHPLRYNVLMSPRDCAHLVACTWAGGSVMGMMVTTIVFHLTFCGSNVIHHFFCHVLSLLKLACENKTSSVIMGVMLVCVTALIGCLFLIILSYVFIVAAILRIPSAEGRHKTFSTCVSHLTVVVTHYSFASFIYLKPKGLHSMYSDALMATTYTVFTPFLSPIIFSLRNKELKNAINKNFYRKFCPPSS
Method in brief: as §1

[3] = target: T3, OR10H5 (Homo sapiens) (UniProt Q8NGA6)
T3 sequence (whole entry): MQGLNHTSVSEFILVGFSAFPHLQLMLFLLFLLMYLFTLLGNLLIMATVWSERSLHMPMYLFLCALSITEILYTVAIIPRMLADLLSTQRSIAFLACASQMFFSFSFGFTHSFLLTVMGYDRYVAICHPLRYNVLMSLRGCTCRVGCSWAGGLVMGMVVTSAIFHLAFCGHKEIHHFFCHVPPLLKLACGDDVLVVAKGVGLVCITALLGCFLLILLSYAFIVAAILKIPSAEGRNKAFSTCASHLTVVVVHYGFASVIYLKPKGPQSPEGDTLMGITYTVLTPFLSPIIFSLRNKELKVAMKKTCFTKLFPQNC
Method in brief: as §1

[4] = target: T4, OR10J1 (Homo sapiens) (UniProt P30954)
T4 sequence (whole entry): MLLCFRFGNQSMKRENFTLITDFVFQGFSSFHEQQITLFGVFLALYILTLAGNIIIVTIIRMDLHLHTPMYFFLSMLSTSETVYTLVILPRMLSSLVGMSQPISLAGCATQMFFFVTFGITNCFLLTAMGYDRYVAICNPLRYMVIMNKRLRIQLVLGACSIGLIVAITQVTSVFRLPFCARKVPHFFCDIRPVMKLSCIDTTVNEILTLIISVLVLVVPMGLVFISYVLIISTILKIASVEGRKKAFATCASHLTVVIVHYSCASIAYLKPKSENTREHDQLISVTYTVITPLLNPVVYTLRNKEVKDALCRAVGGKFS
Method in brief: as §1

[5] = target: T5, OR10J3 (Homo sapiens) (UniProt Q5JRS4)
T5 sequence (whole entry): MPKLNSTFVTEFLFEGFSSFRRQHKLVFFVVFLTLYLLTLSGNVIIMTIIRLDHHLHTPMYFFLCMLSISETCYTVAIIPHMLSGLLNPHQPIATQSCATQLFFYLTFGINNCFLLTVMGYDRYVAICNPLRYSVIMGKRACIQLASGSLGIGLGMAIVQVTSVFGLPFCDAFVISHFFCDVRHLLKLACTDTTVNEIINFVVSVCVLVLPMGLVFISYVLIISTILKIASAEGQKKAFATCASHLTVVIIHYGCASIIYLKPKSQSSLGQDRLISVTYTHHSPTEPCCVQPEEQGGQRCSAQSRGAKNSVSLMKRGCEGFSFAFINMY
Method in brief: as §1

[6] = target: T6, OR10J5 (Homo sapiens) (UniProt Q8NHC4)
T6 sequence (whole entry): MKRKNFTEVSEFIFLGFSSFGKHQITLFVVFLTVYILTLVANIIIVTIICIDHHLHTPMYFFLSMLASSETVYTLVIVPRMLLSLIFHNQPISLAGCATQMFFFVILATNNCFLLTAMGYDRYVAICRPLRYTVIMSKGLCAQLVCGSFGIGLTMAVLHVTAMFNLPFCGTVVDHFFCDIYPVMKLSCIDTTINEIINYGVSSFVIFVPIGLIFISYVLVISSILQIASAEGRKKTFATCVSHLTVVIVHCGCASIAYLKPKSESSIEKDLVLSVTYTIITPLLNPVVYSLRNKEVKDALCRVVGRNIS
Method in brief: as §1

[7] = target: T7, OR10K1 (Homo sapiens) (UniProt Q8NGX5)
T7 sequence (whole entry): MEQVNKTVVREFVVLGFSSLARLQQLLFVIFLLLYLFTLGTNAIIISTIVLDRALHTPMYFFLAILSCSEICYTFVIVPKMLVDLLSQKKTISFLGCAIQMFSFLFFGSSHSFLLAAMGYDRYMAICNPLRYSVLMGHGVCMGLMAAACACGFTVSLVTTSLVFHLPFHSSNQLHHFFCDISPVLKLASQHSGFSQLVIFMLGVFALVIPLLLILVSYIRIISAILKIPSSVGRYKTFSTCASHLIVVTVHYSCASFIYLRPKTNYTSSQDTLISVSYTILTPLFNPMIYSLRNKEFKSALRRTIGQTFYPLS
Method in brief: as §1

[8] = target: T8, OR10K2 (Homo sapiens) (UniProt Q6IF99)
T8 sequence (whole entry): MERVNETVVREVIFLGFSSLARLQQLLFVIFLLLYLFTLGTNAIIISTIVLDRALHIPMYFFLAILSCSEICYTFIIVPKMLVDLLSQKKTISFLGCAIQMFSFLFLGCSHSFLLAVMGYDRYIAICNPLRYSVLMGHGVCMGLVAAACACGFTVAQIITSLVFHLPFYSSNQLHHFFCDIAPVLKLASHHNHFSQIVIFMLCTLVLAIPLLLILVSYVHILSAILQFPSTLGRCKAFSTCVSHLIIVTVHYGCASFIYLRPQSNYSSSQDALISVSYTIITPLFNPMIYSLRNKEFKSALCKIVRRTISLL
Method in brief: as §1

[9] = target: T9, OR10P1 (Homo sapiens) (UniProt Q8NGE3)
T9 sequence (whole entry): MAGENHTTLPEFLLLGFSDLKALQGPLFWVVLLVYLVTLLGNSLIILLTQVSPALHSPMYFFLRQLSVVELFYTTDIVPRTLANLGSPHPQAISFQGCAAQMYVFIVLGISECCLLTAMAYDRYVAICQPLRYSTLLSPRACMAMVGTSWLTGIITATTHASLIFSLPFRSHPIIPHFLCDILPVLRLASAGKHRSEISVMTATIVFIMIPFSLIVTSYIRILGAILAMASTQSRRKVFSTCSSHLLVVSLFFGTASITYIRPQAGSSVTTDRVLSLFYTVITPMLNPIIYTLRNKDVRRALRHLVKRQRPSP
Method in brief: as §1

[10] = target: T10, OR10Q1 (Homo sapiens) (UniProt Q8NGQ4)
T10 sequence (whole entry): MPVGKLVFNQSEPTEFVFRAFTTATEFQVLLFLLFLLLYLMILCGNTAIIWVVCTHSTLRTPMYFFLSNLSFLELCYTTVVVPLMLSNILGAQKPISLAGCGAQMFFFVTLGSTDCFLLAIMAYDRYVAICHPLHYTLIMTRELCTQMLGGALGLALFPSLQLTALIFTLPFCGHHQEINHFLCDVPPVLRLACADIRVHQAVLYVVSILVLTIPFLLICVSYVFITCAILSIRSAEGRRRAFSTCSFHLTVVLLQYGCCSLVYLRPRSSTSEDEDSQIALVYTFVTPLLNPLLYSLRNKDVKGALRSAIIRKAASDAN
Method in brief: as §1

Measured: odorant receptor agonist call

CCCCCC(S)C(C)CO (stereo not given)
inactive: all assays above
